MT1-MMP act inh – blockers of MT1-MMP proenzyme processing, primary screen, HT1080 RFP-PRO-GFP cells, GFP/RFP fluorescence | GFP/RFP ratio fluorescence, overnight; percent of plate control window, DMSO zero | GFP/RFP ratio change, % at 20 µM | 0.061% of 360,000 active;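 active means GFP/RFP ratio change of at least 30% with cell ATP level not reduced by more than half and red fluorescence within 50% of control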
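Test system: HT1080 RFP-PRO-GFP cells; Benchmarks: DMSO and RFP-L50D-GFP cell wells; Timing: cells overnight before dosing, compound overnight, 37 °C, 5% CO2; Compound: one 20 µM compound dose with 1% DMSO; Read-out: GFP/RFP fluorescence ratio.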
E coli Lon inh – inhibitors of E. coli Lon protease, primary screen, biochemical, fluorescence polarization. inhibition, % at 7.94 µM. 0.42% of 360,000 active. purified E. coli Lon protease. P0A9M0. AID 602123, 2011; in the data active means inhibition above about 13%, passing the limit was not always enough
Target sequence (P0A9M0 whole entry, looked up): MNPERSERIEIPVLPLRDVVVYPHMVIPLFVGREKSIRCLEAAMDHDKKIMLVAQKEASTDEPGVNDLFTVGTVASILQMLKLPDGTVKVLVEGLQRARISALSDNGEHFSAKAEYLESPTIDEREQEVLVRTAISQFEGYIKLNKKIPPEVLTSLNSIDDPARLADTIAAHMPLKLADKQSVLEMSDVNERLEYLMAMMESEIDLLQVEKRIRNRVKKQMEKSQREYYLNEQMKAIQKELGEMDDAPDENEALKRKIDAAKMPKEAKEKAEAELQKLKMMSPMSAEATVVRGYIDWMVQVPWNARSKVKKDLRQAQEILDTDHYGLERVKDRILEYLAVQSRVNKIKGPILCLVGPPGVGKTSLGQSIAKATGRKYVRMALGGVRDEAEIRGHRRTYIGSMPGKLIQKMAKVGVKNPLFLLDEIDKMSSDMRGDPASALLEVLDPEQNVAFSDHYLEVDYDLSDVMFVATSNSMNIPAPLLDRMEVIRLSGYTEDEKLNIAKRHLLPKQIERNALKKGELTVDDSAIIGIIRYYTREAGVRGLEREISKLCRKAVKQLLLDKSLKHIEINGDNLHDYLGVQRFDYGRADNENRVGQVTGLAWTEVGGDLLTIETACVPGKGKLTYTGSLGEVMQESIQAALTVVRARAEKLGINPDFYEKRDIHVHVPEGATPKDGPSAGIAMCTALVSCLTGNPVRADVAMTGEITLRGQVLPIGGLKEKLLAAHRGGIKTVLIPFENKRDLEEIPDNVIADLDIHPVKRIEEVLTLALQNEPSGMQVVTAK
hiPSC survival – enhancers of single-cell hiPSC survival, primary screen, ATPlite luminescence | 100% = ROCK inhibitor wells, 0% = DMSO | survival enhancement, % at 20 µM | 0.044% of 360,000 active | AID 602274, 2012; in the data active means survival enhancement above about 18%;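 further: cells exposed to compounds for 16 hours before the ATP read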
PREPL inhibitor – PREPL enzyme inhibitors, primary screen, biochemical, fluorescence polarization; Prolyl endopeptidase-like (Homo sapiens), Q4J6C6; recombinant PREPL, fluorescence polarization activity-based probe; inhibition, % at 5.96 µM; 0.68% of 320,000 active; AID 2751, 2010; in the data active means inhibition above about 43%
SKN-1 inh – suppressors of acrylamide-induced Pgst-4::GFP reporter in worms, primary screen, SKN-1 inhibitor project, whole organism, uHTS, GFP/RFP fluorescence ratio, strain VP596. inhibition, % at 21.8 µM. 0.49% of 360,000 active. C. elegans VP596 Pgst-4::GFP/RFP ratio, 24 h;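 active means interference check ratio from 0.5 to 1.5 plus GFP to RFP signal ratio inhibition reaching or exceeding a fixed threshold, cut at about 30% in these data, passing the limit was not always enough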
TbMetRS inhib – T. brucei MetRS inhibitors, primary screen, biochemical, luminescence; 0.4% of 360,000 active; purified T. brucei MetRS, ATP depletion, Kinase-Glo luminescence; methionyl-tRNA synthetase (Trypanosoma brucei brucei); inhibition, % at 11.9 µM;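 active means inhibition above a per-plate cutoff of the control wells' mean inhibition plus 3 SD, cut at about 5.5% in these data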
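Assay system: T. brucei methionyl-tRNA synthetase, purified | Medium: HEPES buffer with MgCl2, KCl, DTT, spermine, BSA, pyrophosphatase | Compound: 11.9 µM single point | Incubation: 15 min enzyme-compound preincubation, 2 h reaction, 10 min detection, 25 °C | Measured by: Kinase-Glo luciferase luminescence reporting remaining unconsumed ATP | Measure: % inhibition normalized to control-well medians | Replication: Singlicate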
Of the large screens only hits and unclear results are named; the others gave an inactive call. A selection: hits, their analogues and other compounds. The true share with any hit is near 1.8%.

O=S(=O)(Nc1ccc(C(F)(F)F)cc1)c1cnc[nH]1	SKN-1 inh 38.4
COc1ccccc1N1CCN(/N=C/c2ccc(OC)c(OC)c2OC)CC1	none
COc1ccc(Cc2nc3ccc(S(=O)(=O)N4CCOCC4)cc3[nH]2)cc1	none
CCOC(=O)c1cc2cc3ccccc3cc2[nH]1	SKN-1 inh 39.7
CCCNC(=O)c1ccc2c(c1)C1C3CCC(C3)C1C(c1ccccc1)N2 (centres undefined)	SKN-1 inh 48.4
Cc1nn(C)c(C)c1S(=O)(=O)N(CC(=O)Nc1ccc2c(c1)OCO2)c1ccc(C(C)C)cc1	E coli Lon inh 16
Cc1cccc(CNC(=O)c2ccc3c(c2)N(C)CCS3)c1	none
CCCCC(=O)/C=C/n1c(=S)oc2ccccc21	SKN-1 inh 38.9
Cc1ccccc1C(=O)Nc1ccc(C(=O)NNC(=O)CCCOc2ccc(Cl)cc2Cl)cc1	none
CC1(C)OC(c2ccccc2)=C/C(=C/C=C2C(=O)c3ccccc3C2=O)O1	SKN-1 inh 59.6
Cc1cc(C)cc(NC(=O)C2CCCN2S(=O)(=O)c2ccc3c(c2)n(C)c(=O)c(=O)n3C)c1 (centres undefined)	none
Cc1ccc(-c2nnn(CC(=O)NCC3COCCO3)n2)o1 (centres undefined)	SKN-1 inh 42
COC(=O)c1c(C)noc1-c1ccc(Cl)cc1	none
Clc1cccc(-c2nc3ccc(Br)cn3c2Cc2ccsc2)c1	SKN-1 inh 35.8 (no result: PREPL inhibitor)
c1ccc(CSc2nnc(-c3ccco3)n2Cc2ccco2)cc1	none
COc1ccc(CCNC(=O)c2cc3cc(Cl)ccc3nc2N)cc1OC	none (no result: PREPL inhibitor)
N/C(=N\OC(=O)c1ccc(Br)o1)c1cccnc1	SKN-1 inh 42
CCOC(=O)NC(=O)COC(=O)Cc1cc(OC)c(OC)c(OC)c1	none
Cc1ccc(C(=O)NCCN2CCC(n3c(=O)[nH]c4ccccc43)CC2)cc1F	none (no result: PREPL inhibitor)
COc1ccc(CNC(=O)C2CCN(C(=O)c3ccc(-c4ccccc4)cc3)CC2)cc1	none
COC(=O)[C@@]12C[C@@H](CC(=O)NCCCCc3ccccc3)C(=O)N(Cc3ccc4c(c3)OCO4)C1=CCC(C)(C)C2	none (no result: E coli Lon inh, hiPSC survival, PREPL inhibitor)
COc1ccc(N2CCN(C(=O)c3cc4c(-c5cccc(OC)c5)nn(C)c4s3)CC2)cc1	SKN-1 inh 35.2
O=C(Nc1cc(-c2ccccc2)[nH]n1)c1ccccc1	SKN-1 inh 36.7
COc1ccc(C(NC(=O)C2CCCCC2)c2c(O)ccc3ccccc23)cc1 (centres undefined)	none
Cc1onc(-c2ccccc2Cl)c1C(=O)NCCn1c(C)cc2ccccc21	MT1-MMP act inh 39.6
Cc1ccc2c(c1)c(C)c(C)n2CC(O)Cn1nnc2ccccc21 (centres undefined)	SKN-1 inh 60.3
CC(C)CCNC(=O)c1cnn2c(C(F)(F)F)cc(-c3ccco3)nc12	SKN-1 inh 43.9
COc1ccc(S(=O)(=O)Nc2ccc3c(c2)C(=O)N([C@H](C)CO)C[C@H](C)[C@@H](CN(C)C(=O)NC2CCCCC2)O3)cc1	hiPSC survival 22
c1csc(-c2noc(COc3ccc4c(c3)CCCC4)n2)c1	SKN-1 inh 37.8
COc1ccc(CCN(C(=S)Nc2ccccc2)C2CC(=O)N(c3ccccc3)C2=O)cc1 (centres undefined)	TbMetRS inhib 16
COC(=O)/C(=C\Nc1ccc(Cl)cc1Cl)NC(=O)c1ccc(OC)cc1	none
CCOC(=O)CC1C(=O)NCCN1c1nc2ccc(C)cn2c(=O)c1/C=C1\SC(=S)N(C(C)CC)C1=O (centres undefined)	none (no result: MT1-MMP act inh, E coli Lon inh, hiPSC survival, SKN-1 inh, TbMetRS inhib)
COC(=O)C1(C#N)C(c2ccccc2)C1(C(=O)OC)C(=O)OC (centres undefined)	none
CNc1nc(NCc2ccccc2)c2ccccc2n1	none
COc1cccc(NC(=O)N(CCN(C)C)C(C)c2cccnc2)c1 (centres undefined)	none
CCc1nn(CCCC(=O)NCc2ccccc2Br)c(=O)c2cc3occc3n12	none
O=C(Nc1ccc(N2CCOCC2)cc1)c1cccc(S(=O)(=O)N2CCCC2)c1	hiPSC survival 23.6
CCCCc1c(Cc2ccccc2)ncn1CCc1ccccc1OC	none (no result: PREPL inhibitor)
COc1ccc2[nH]cc(S(=O)(=O)c3ccc(F)cc3)c(=O)c2c1	none
COC(=O)C1(C(=O)OC)C[C@H](c2ccc(OC)cc2)N(Cc2ccccc2OC)[C@@H]1c1cccs1	none (no result: E coli Lon inh, hiPSC survival, PREPL inhibitor)
COc1ccc(CCNC(=O)c2cc(S(=O)(=O)N3CCCCC3)c[nH]2)cc1OC	none
COc1cccc(-c2csc(N3CCN(CC(=O)Nc4ccc5c(c4)OCO5)CC3)n2)c1	PREPL inhibitor 54.6
Cc1c(CC(=O)NCC(=O)NCC(=O)N[C@@H](Cc2ccccc2)C(=O)O)c(=O)oc2c(C)c(O)ccc12	none (no result: PREPL inhibitor)
Fc1ccc(-c2nc(-c3cccs3)no2)cc1	SKN-1 inh 51
CCCCc1cc(=O)oc2cc(OCc3cc(OC)c(OC)c(OC)c3)c(Cl)cc12	hiPSC survival 22.6
Cc1ccccc1[C@H](NC1c2ccccc2C=Cc2ccccc21)P(=O)(c1ccccc1)c1ccccc1	none (no result: PREPL inhibitor)
CC(=O)Nc1cc(NC(C)=O)cc(C(=O)OCC(=O)N2CC(C)OC(C)C2)c1 (centres undefined)	SKN-1 inh 36
N=c1c(C(=O)NCc2ccccc2)cc2c(=O)n3ccccc3nc2n1Cc1ccco1	SKN-1 inh 37
Cc1ccccc1-n1c(SCC(=O)c2cc(C)n(C)c2C)nnc1-c1cccnc1	none
Cc1ccc(OCC(=O)Nc2ccc3c(c2)C(=O)NC3=O)c(C)c1	none
Cc1ccccc1C(=O)NCCN1CCC(n2c(=O)[nH]c3ccccc32)CC1	none (no result: PREPL inhibitor)
CC(C)C[C@@H](CN1CCC[C@@H]1CN1C(=O)C(=O)NC[C@@H]1Cc1ccccc1)N1C[C@H](Cc2ccc(O)cc2)N(CC2CCCCC2)C(=O)C1=O	none (no result: PREPL inhibitor)
CCOC(=O)c1ccc2nc(C)c(CCC(C)=O)c(Cl)c2c1	E coli Lon inh 19.6
Fc1ccc(CSc2ncnc3ccccc23)cc1	SKN-1 inh 62
C#CCOCCOCCOCCNc1nc(N2CCN(C(=O)CCCCCCCCCCNC(=O)[C@H]([C@@H](C)CC)n3cc(CCCCN=C(N)N)nn3)CC2)nc(N2CCN(C(=O)CCCCCCCCCCNC(=O)[C@H](CCCN=C(N)N)n3cc(C[C@@H](C)CC)nn3)CC2)n1	PREPL inhibitor 69 (no result: MT1-MMP act inh, E coli Lon inh, hiPSC survival, SKN-1 inh, TbMetRS inhib)
Cc1cccc2cc3c(NC(=O)CC(C)C)nn(C)c3nc12	none
C[C@@H](NC(=O)c1coc(=O)c(Br)c1)c1ccccc1	none
O=c1cc(-c2ccccc2)nc2nc(SCc3ccccc3)[nH]n12	hiPSC survival 31.4
CC(C(=O)OCC(=O)Nc1ccccc1OC(F)F)N1C(=O)C2CC=CCC2C1=O (centres undefined)	none (no result: PREPL inhibitor)
Cc1csc(/C(=N/OC(=O)c2ccco2)C(N)=O)n1	none
CCCCn1c(CCC(=O)O)nc2c1c(=O)[nH]c(=O)n2CCC	none

From PubChem BioAssay
